Source: ChEMBL document CHEMBL4732078 (Eur J Med Chem, 2021)
Calls of active or inactive are those of the source. No cut-off for these calls is given here.

Assays:
[1] = molecular target: T1, Phosphatidylinositol 4,5-bisphosphate 3-kinase catalytic subunit alpha isoform (Homo sapiens, UniProt P42336); assay: Inhibition of PI3Kalpha in human Rh30 cells assessed as reduction in rhIGF1-stimulated AKT phosphorylation at Ser473 treated for 1 hr followed by incubation with IGF1 for 10 mins by western blot analysis; format: cell-based; conditions: dose 0.01-1 µM, time 70.0 min
T1 sequence (P42336 whole entry, canonical isoform): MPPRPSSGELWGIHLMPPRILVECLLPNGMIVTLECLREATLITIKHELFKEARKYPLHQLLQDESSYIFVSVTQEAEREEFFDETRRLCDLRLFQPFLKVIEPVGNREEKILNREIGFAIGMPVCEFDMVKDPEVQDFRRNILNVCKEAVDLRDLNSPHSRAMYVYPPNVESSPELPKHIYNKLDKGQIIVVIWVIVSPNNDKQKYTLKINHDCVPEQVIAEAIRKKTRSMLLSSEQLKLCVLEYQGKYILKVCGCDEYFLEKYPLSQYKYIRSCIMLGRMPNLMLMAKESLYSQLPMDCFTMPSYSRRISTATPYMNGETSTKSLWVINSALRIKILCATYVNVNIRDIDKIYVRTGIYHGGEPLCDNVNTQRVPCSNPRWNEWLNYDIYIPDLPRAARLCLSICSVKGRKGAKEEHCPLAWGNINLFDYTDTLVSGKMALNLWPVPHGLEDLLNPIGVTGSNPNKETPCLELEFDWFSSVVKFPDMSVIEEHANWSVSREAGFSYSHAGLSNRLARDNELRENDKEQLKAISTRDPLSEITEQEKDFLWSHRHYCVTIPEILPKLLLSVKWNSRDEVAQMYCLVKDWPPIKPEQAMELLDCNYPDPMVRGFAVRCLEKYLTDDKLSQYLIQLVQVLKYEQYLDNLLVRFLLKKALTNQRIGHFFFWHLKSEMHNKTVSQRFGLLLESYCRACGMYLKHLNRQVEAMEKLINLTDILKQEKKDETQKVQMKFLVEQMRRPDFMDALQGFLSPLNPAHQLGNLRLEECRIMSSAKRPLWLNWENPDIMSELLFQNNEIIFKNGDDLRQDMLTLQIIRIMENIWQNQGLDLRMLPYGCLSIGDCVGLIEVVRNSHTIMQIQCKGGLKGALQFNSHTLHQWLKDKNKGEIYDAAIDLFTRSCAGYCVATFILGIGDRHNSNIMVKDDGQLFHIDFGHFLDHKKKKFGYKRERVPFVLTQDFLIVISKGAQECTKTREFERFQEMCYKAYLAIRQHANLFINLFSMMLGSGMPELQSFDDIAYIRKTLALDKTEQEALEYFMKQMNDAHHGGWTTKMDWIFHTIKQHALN
How it was run: (§1)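 U87MG or Rh30 cells held 24 h in serum-free medium, exposed to compound for 1 h, then stimulated with 50 ng/ml IGF-I for 10 min. Lysates blotted for Akt, pAkt T308 and pAkt S473.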

[2] = molecular target: T1, Phosphatidylinositol 4,5-bisphosphate 3-kinase catalytic subunit alpha isoform; assay: Inhibition of PI3Kalpha in human Rh30 cells assessed as reduction in rhIGF1-stimulated AKT phosphorylation at Thr308 treated for 1 hr followed by incubation with IGF1 for 10 mins by western blot analysis; format: cell-based; conditions: dose 0.01-1 µM, time 70.0 min; how it was run: as §1
SK-OV-3 [3] = assay: Antitumor activity against human SK-OV-3 cells xenografted in BALB/cA nude mouse assessed as tumor growth at 10 mg/kg, po administered once a day for 21 days and measured twice per week; format: functional; conditions: dose 10 mg/kg/day; time 21 day
How it was run: (§2)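 Female BALB/cA nude mice, 4–5 weeks old. SKOV-3 xenografts passaged once in vivo, then 1.5 mm³ fragments implanted s.c. in the right flank by trocar. At about 100 mm³ mice were randomized to vehicle or drug given orally once daily. Tumor size and body weight measured twice weekly; V = length × width²/2.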

[4] = Tmax in rat at 10 mg/kg, po; format: ADME, organism-based; conditions: in vivo
How it was run: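 Male rats were dosed orally at 10 mg/kg, with a parallel i.v. arm at 5 mg/kg. Plasma PK parameters were derived, including Cmax, Tmax, T1/2 and AUC0-∞, with oral bioavailability (F) reported against the i.v. arm.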

SK-OV-3 [5] = assay: Antiproliferative activity against human SK-OV-3 cells assessed as reduction in cell viability after 72 hrs by sulforhodamine B assay; format: functional, cell-based; conditions: SK-OV-3, 72 h
How it was run: (§3)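 SRB assay. Exponentially growing cells seeded at 3000–5000/well, compounds added serially diluted after 24 h, cultured 72 h. Cells fixed with 10% TCA, stained with SRB, dye dissolved in 10 mM Tris-HCl, absorbance read at 560 nm. Inhibition = (ODcontrol − ODtreated)/ODcontrol × 100%. IC50 is the mean of at least three independent tests.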

[6] = molecular target: T1, Phosphatidylinositol 4,5-bisphosphate 3-kinase catalytic subunit alpha isoform; assay: Inhibition of PI3Kalpha (unknown origin) transfected in human Rh30 cells assessed as reduction in AKT phosphorylation at Thr308 residue at 14 nM by western blot analysis; format: cell-based
How it was run: (§4)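 Rh30 cells ectopically expressing membrane-anchored, N-terminally myristoylated, constitutively active p110α, β, γ or δ. Akt phosphorylation assessed by Western blot; lysates made in RIPA buffer, equal protein heated at 95 °C for 10 min in SDS loading buffer.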

MDA-MB-231 = assay: Antiproliferative activity against human MDA-MB-231 cells assessed as reduction in cell viability after 72 hrs by sulforhodamine B assay; format: functional, cell-based; conditions: MDA-MB-231, 72 h; how it was run: as §3
SJRH30 = assay: Antiproliferative activity against human Rh30 cells assessed as reduction in cell viability after 72 hrs by sulforhodamine B assay; format: functional, cell-based; conditions: SJRH30, 72 h; how it was run: as §3
PI3K p110 beta/p85 alpha = PI3K p110 beta/p85 alpha (Homo sapiens, UniProt P42338); assay: Inhibition of human PI3K p110beta/p85alpha using PIP2 as substrate incubated for 30 mins in presence of ATP measured after 30 mins by HTRF assay
Sequence of PI3K p110 beta/p85 alpha (P27986 whole entry): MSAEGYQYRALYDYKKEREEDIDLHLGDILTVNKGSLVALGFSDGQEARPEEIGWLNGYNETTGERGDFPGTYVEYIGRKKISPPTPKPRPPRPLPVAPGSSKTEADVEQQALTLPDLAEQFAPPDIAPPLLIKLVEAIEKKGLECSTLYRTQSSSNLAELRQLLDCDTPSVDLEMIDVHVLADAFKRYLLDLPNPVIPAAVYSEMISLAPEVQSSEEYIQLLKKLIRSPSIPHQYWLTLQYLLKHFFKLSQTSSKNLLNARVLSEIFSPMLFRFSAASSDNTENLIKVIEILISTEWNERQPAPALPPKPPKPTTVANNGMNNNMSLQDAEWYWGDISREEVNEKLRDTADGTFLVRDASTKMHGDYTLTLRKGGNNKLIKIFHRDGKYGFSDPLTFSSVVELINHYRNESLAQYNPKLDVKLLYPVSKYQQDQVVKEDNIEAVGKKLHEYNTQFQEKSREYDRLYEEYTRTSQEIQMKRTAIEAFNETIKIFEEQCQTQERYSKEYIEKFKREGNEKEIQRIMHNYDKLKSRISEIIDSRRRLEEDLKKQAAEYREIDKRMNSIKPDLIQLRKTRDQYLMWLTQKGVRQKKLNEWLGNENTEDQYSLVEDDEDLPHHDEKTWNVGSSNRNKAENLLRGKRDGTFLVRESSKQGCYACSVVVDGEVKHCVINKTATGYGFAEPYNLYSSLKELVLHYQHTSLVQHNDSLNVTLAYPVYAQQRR
Sequence of PI3K p110 beta/p85 alpha (P42338 whole entry): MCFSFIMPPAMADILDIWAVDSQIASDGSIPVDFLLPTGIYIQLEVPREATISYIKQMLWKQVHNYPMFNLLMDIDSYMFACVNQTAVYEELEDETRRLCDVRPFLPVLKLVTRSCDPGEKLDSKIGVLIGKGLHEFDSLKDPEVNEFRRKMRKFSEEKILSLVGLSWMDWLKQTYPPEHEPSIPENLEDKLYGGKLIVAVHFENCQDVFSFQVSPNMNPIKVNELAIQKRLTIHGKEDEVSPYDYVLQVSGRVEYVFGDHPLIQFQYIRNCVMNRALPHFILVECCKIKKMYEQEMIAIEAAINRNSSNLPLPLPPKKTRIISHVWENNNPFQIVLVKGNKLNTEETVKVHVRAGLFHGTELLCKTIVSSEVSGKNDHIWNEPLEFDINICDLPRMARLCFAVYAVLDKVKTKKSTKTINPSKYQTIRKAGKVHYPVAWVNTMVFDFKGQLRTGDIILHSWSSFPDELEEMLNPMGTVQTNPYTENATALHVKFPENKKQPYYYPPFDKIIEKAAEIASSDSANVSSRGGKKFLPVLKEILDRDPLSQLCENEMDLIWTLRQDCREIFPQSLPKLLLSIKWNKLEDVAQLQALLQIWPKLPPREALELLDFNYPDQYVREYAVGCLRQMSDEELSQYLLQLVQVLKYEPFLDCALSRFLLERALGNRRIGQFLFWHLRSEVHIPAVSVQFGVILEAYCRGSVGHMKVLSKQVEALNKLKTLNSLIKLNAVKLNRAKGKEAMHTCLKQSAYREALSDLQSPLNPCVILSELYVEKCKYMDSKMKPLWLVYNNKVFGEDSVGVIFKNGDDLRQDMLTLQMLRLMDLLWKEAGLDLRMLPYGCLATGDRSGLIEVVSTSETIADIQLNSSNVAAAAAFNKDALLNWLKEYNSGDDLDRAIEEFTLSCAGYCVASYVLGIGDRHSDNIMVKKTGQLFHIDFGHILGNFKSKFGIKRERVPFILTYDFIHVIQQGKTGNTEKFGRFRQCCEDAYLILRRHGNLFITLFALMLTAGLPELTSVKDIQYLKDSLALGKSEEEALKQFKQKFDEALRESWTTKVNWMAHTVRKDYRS

[7] = Metabolic stability in mouse hepatocytes assessed as half life; format: ADME, cell-based, Hepatocyte
PC-3 = assay: Antiproliferative activity against human PC-3 cells assessed as reduction in cell viability after 72 hrs by sulforhodamine B assay; format: functional, cell-based; conditions: PC-3, 72 h; how it was run: as §3
[8] = molecular target: Phosphatidylinositol 4,5-bisphosphate 3-kinase catalytic subunit delta isoform (Homo sapiens) (UniProt O00329); assay: Inhibition of PI3Kdelta (unknown origin) transfected in human Rh30 cells assessed as reduction in AKT phosphorylation at Thr308 residue at 10XIC50 by western blot analysis; format: cell-based; how it was run: as §4
Sequence of Phosphatidylinositol 4,5-bisphosphate 3-kinase catalytic subunit delta isoform (Homo sapiens) (O00329 whole entry, canonical isoform): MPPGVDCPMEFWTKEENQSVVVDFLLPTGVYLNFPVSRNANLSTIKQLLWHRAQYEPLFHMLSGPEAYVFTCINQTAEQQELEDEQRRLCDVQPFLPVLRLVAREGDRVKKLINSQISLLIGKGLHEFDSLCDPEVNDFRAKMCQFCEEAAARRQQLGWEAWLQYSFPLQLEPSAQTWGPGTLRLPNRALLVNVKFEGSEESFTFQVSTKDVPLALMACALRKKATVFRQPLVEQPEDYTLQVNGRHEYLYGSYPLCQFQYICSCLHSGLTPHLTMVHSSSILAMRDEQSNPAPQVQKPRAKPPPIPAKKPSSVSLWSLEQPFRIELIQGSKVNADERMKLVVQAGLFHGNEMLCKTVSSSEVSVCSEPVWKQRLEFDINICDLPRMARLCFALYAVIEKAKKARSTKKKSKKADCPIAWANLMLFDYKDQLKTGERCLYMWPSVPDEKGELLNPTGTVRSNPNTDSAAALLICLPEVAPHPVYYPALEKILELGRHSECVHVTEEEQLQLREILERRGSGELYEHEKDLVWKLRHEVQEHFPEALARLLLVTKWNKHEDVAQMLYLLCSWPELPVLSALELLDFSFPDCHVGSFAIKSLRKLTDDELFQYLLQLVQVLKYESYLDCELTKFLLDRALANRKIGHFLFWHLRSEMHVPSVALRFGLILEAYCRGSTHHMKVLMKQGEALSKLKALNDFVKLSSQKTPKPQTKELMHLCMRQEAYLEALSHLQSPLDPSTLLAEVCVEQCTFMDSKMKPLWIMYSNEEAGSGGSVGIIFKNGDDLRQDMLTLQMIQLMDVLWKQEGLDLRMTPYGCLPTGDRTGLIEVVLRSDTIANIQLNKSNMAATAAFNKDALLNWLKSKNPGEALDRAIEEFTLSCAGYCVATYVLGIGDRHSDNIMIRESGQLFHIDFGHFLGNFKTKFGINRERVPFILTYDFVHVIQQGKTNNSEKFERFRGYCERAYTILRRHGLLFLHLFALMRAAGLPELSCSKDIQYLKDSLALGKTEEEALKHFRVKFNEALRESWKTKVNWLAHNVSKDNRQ

SK-OV-3 [9] = assay: Antitumor activity against human SK-OV-3 cells xenografted in BALB/cA nude mouse assessed as tumor growth at 20 mg/kg, po administered once a day for 21 days and measured twice per week; format: functional; conditions: dose 20 mg/kg/day; time 21 day; how it was run: as §2
[10] = Metabolic stability in Beagle dog hepatocytes assessed as half life; format: ADME, cell-based, Canis lupus familiaris, Hepatocyte

COC(=O)Nc1cc(C(F)(F)F)c(-c2nc(N3CCOCC3)c3cc(CN4CCN(S(C)(=O)=O)CC4)cn3n2)cn1 [RISOVALISIB]
inhibition [1]: Dose-dependent effect
inhibition [2]: Dose-dependent effect
Activity (SK-OV-3 [3]): 48.1%
Tmax [4]: 0.875 h
IC50 (SK-OV-3 [5]): < 1 µM
inhibition [6]: Active
IC50 (MDA-MB-231): < 1 µM
IC50 (SJRH30): 1.03 µM
IC50 (PI3K p110 beta/p85 alpha): 0.598 µM
half-life [7]: 1.56 h
IC50 (PC-3): < 1 µM
inhibition [8]: Active
Activity (SK-OV-3 [9]): 37%
half-life [10]: 1.46 h
